# Source: PubChem BioAssay (Broad Institute)
# Rce1 inh = yeast Ras-converting enzyme inhibition; calls only; AID 2563; hit rate 0.27% among 290,000; yeast membranes, quenched prenylated peptide cleavage fluorescence; Q03530;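 active = fall in fluorescence gain of 50% or more versus controls, with final raw signal at or below 3038400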
# GSK3 alpha inh = blocks human GSK-3 alpha kinase. P49840. ADP-Glo luminescence, 60 min. inhibition, % at 10 µM. hit rate 0.1% among 320,000. AID 2650;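 active = more than half of replicates show inhibition above 20%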;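 also: GST-tagged GSK-3 alpha with peptide substrate and 25 µM ATP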
# STK33 kinase inh = inhibitors of human STK33 kinase | purified STK33, MBP phosphorylation, ADP-Glo luminescence | inhibition, % at 10 µM | hit rate 0.073% among 320,000 | AID 2661;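 active = inhibition at or above 25%, using the most active replicate where run in duplicate; inactive = inhibition below 25%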
# AI-2 QS mod = Vibrio harveyi AI-2 quorum sensing modulation; Vibrio harveyi JMH597 AI-2 luminescence/OD600 ratio, 9 h; stronger effect = lower value; strain lacks LuxN and CqsS sensors; 0 = neutral-control median; activity change, % at 7.5 µM; hit rate 0.4% among 300,000; AID 2094; in the data active = activity change below about -75%, passing the limit was not always enough;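 also: luminescence divided by OD600 gain over 9 h not by final OD600 alone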
# GSK3beta inhib = blocks human GSK3beta kinase activity | P49841 | GST-GSK3beta kinase, ADP-Glo luminescence, 60 min; stronger effect = lower value | activity score (negative = inhibition), % at 10 µM | hit rate 0.038% among 300,000 | AID 2097;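 active = more than half of replicate wells score below -50%, meaning over 50% inhibition versus plate controls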
# Target sequence (P49841 whole entry, looked up): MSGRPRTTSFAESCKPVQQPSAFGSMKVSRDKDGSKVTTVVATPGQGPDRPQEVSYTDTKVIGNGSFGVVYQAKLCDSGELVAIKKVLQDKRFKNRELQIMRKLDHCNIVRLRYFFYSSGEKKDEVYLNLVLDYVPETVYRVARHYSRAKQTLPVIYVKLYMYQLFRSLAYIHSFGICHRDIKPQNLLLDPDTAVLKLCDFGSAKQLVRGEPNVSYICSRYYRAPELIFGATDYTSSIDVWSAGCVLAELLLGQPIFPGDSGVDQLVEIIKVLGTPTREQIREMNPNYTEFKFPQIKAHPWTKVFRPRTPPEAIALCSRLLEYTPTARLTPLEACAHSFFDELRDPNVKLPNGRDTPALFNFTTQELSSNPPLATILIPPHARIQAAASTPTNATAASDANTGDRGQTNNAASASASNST
#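 Assay system: GST-fused GSK3beta enzyme, cell-free / Medium: Tris pH 7.5 buffer with MgCl2, DTT, BSA, heparin / Also added: peptide substrate plus 25 µM ATP (final) / Compound: 10 µM single point / Timing: kinase reaction with compound 60 min at room temperature / Detection: ADP-Glo luminescence / Benchmarks: DMSO neutral wells and GW8510 at 20 µM as positive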
# Dyrk1A ADPGlo = inhibitors of rat Dyrk1A kinase; ADP-Glo luminescence, NFATc1 peptide; hit rate 0.43% among 310,000; Q63470; inhibition, % at 12.5 µM; in the data active = inhibition above about 50%
# Numbers stand for hits; - = inactive; ? = inconclusive; . = no result shown; + = active, no number. Only some compounds are listed: those with a hit (about 0.99% of all), similar ones and a draw of the others.
SMILES,Rce1 inh,GSK3 alpha inh,STK33 kinase inh,AI-2 QS mod,GSK3beta inhib,Dyrk1A ADPGlo
Nc1cccc2nc3ccccc3cc12,+,.,.,-,-,-
CCCCNS(=O)(=O)c1ccc(NC(=O)Cc2ccc(OC)cc2)cc1,-,-,-,-96,-,-
COCCN(C(=O)COc1ccccc1C#N)c1c(N)n(Cc2ccccc2)c(=O)[nH]c1=O,.,-,-,.,.,-
CC1CCN(C(=O)C2CCCN(c3ncnc4c3nc3n4CCCCC3)C2)CC1 (stereo not drawn),-,.,-,-,-,-
O=C(COC(=O)c1cccs1)c1ccc2c(c1)OCCO2,-,-,-,-,-,-
Nc1[nH]nc2nc3ccccc3cc12,-,-,-,-,-,.
N#Cc1ccc(CSc2nnc(-c3ccncc3)o2)cc1,-,-,-,-,-,-
O=C(Nc1ccncc1)Nc1ccccn1,-,71.7,-,-,-62.2,-
CCOC(=O)CCCCC1C(CCCC(=O)OCC)C=NN1C (stereo not drawn),.,.,.,.,.,-
COc1cccc(C2CC(c3ccc(Br)cc3)=NN2C(=O)c2ccncc2)c1OC (stereo not drawn),+,-,-,-,-,-
CCOc1ccc(NC(=O)c2ccc(NC(=O)c3cn4c5c(c(N6CCN(C)CC6)c(F)cc5c3=O)OCC4C)cc2)cc1 (stereo not drawn),-,-,-,-,-,-
COc1ccc(Cl)cc1Nc1nc(C)nc2c1oc1ccccc12,+,-,-,-,-,-
CCCCN(C(=O)COC(=O)c1ccc(C=O)cc1)c1c(N)n(CCC)c(=O)[nH]c1=O,.,-,-,.,.,-
CCCCn1c(N)c(N(CCOC)C(=O)c2ccc(N3CCCC3)c([N+](=O)[O-])c2)c(=O)[nH]c1=O,-,-,-,-,-,-
c1ccc(CCCc2nc(-c3cccnc3)no2)cc1,-,-,-,-,-,-
COc1ccc(C2=NN(c3ccc(C=O)cc3)C(c3ccccc3)C2)cc1 (stereo not drawn),?,-,-,-,-,.
COc1ccccc1C1CC(c2ccc(Br)cc2)=NN1C(=O)c1cccnc1 (stereo not drawn),-,-,-,-,-,-
O=C(c1cc(COc2ccc3c(c2)CCCC3)on1)N1CCCC1,.,-,-,-,-,-
O=C(CCn1cnnn1)N1CCCC(Nc2ccc(F)cc2)C1 (stereo not drawn),-,-,-,-,-,-
COc1ccc(-c2nnc(SCc3cccc(C#N)c3)o2)cc1,-,-,-,-,-,-
Cc1ccc(C(=O)NC(=S)NNC(=O)c2ccc([N+](=O)[O-])cc2)cc1,-,-,-,-86,-,-
CCOC(=O)c1ccc(NC(=O)N2CCN(Cc3ccccc3)CC2)cc1,+,-,-,-,-,-
Cc1cc(C(=O)N[C@H](c2ccccc2)[C@@]2(C)C[C@@H]2[C@@H](C)C(=O)Nc2ccc3ccccc3c2)n(C)n1,+,-,-,-,-,-
Cc1ccn(CC(=O)N/N=C/c2cc([N+](=O)[O-])ccc2O)n1,-,-,-,-169,-,.
COc1cccc2cc(C(=O)CS(=O)(=O)c3ccc(C)cc3)c(=O)oc12,-,-,-,-,-54,-
SMILES,Rce1 inh,GSK3 alpha inh,STK33 kinase inh,AI-2 QS mod,GSK3beta inhib,Dyrk1A ADPGlo
Cc1cccc(C(=O)NNC(=S)NC(=O)c2ccccc2)c1,-,-,-,?,-,-
CCOC(=O)N1CCN(Cc2ccccc2Cl)CC1,.,-,-,.,.,-
Cc1nc2ccccc2n2c(-c3ccccc3)c3c(=O)n(C)c(=O)n(C)c3c12,-,59,-,-,-,-
COC(=O)c1ccc(CSc2nnc(-c3ccncc3)o2)o1,-,66,-,-,-,-
O=C(O)c1cccnc1Sc1ccccc1,-,-,-,-,-,-
Cc1nc2scc(C)n2c(=O)c1S(=O)(=O)Nc1ccc(OC(F)(F)F)cc1,-,-,-,-,-,.
CC(C)N1CCN(Cc2ccc(OCc3ccccc3)cc2)CC1CCO (stereo not drawn),+,-,-,-,-,-
O=C(O)CCc1ccc(-c2cccs2)n1Cc1ccco1,+,-,-,-,-,-
O=C(Nc1ccccc1)Nc1ccncc1,-,-,-,-,-,-
Cc1ccc(-c2nn(-c3ccccc3)cc2/C=N/NS(=O)(=O)c2ccccc2)cc1,-,-,-,-,-,-
Cc1ccc(CSc2nnc(-c3cccc4ccccc34)o2)cc1,.,-,-,.,.,-
CN1CCN(Cc2c(C(=O)N/N=C/c3cccc(Br)c3)nnn2-c2nonc2N)CC1,+,-,-,-,-,-
CCOc1ccc2[nH]c3c(N4CCc5ccccc5C4)ncnc3c2c1,+,-,-,-,-,.
CC1COc2c(N3CCN(C)CC3)c(F)cc3c(=O)c(C(=O)O)cn1c23 (stereo not drawn),+,-,-,-,-,-
Cc1nn(CC(=O)Nc2ccccc2)c(=O)c2ccccc12,-,-,-,-88,-,-
COc1ccc(OC)c(NC(=O)c2cc3oc4ccccc4c3cc2O)c1,+,-,-,-,-,-
Cc1ccc(S(=O)(=O)n2cccc2C)cc1,-,-,-,-,-,.
CCC(=O)Nc1cccc(NC(=S)NC(=O)c2cccs2)c1,+,-,-,-,-,-
Cc1ccccc1Cn1c(O)c(N=NC(=S)Nc2ccccc2F)c2ccccc21,-,-,-,-,-,-
CN1CCN(C(=O)c2ccc(-c3cccs3)s2)CC1,+,-,-,-,-,-
CCC(=O)Nc1cc(-c2nn(CC(=O)N3CCCCC3)c(=O)c3ccccc23)ccc1N1CCOCC1,+,-,-,-,-,-
CCOP(=O)(c1ccccc1)c1nc(-c2ccccc2Cl)oc1N1CCCCC1 (stereo not drawn),+,-,-,-,-,-
CC1Cc2ccccc2N1c1ncnc(N)c1[N+](=O)[O-] (stereo not drawn),.,-,-,-,-,-
N#Cc1nc(-c2ccc(Cl)cc2)oc1NCc1ccco1,-,-,-,-,-,-
CCN(CC)C(=O)Cn1cc(S(=O)(=O)CC(=O)Nc2ccc(C(N)=O)cc2)c2ccccc21,-,-,-,-,-,.
COc1ccc(C(=O)NNC(=S)NC(=O)c2cccs2)cc1,-,-,-,-81,-,-
NS(=O)(=O)c1ccc(CNC(=O)c2scc3c2CCCC3)cc1,-,-,-,-,-,.
COc1ccc(C(=O)NCC(c2ccccc2)N2CCCC2)cc1S(=O)(=O)N1CCOCC1 (stereo not drawn),.,-,-,.,.,-
